Assay results published in paper PMC8044591 (International Journal for Parasitology: Drugs and Drug …, 2021).
Like-named read-outs stand apart in the source and are kept apart here. Marks after values point to notes of the source that are not given here.

How the values were obtained:
[1] = Plasma pharmacokinetics after oral administration of MNP to parasitized calves; assay type: in vivo
How it was run: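 Eight calves on Farm 1 received a single oral 2.5 mg/kg dose. Jugular heparinised blood was drawn pre-dose, at 2–10 h and days 1–9; plasma was stored at −20 °C. Acetonitrile extraction, N2 evaporation, then C18 HPLC-UV at 230 nm (acetonitrile:methanol:water 60:8:32, 0.8 mL/min) quantified parent and sulphone metabolite. Calibration 4–400 ng/mL; LOQ 4 ng/mL. Non-compartmental analysis: observed Cmax, trapezoidal AUC extrapolated to infinity, moment-based MRT; mean ± SD.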

[2] = system: GI nematodes resistant to IVM and RBZ; assay: Faecal egg count reduction test; assay type: in vivo; conditions: for EPG Counts Day 15: arithmetic mean, n = 15
How it was run: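 Naturally infected male Aberdeen Angus calves, 9–11 months, ≥100 EPG on day −1; 15 per group, allocated by EPG ranking. Herds were levamisole-treated beforehand, then grazed ≥2 months on-farm. Dosing was oral 2.5 mg/kg or SC 0.2 or 3.75 mg/kg. Rectal faeces on day −1 and day 15 were read by modified McMaster (10 EPG). FECR (%) = 100(1 − T2/T1), using arithmetic group mean EPG; 95% CI by the Coles method.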

Cooperia spp. = assay: FECR by genus from coprocultures, naturally parasitized calves; assay type: in vivo
How it was run: (§1)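 Male Aberdeen Angus calves, 9–11 months, naturally infected, ≥100 EPG on day −1, were ranked by EPG and randomised to groups of 15 per farm. Dosing was oral 2.5 mg/kg or SC 0.2 or 3.75 mg/kg. Rectal faeces on day −1 and day 15 were read by modified McMaster (10 EPG sensitivity). Coprocultures used 10 g faeces; ~100 Baermann L3 were identified per sample. Genus efficacy used group mean EPG […] that genus's L3 proportion.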

Haemonchus spp. = assay: as above; assay type: in vivo
How it was run: as §1

Ostertagia spp. = assay: FECR by genus from coprocultures, naturally parasitized calves; assay type: in vivo
Oesophagostomum spp. = assay: FECR by genus from coprocultures, naturally parasitized calves; assay type: in vivo
How it was run: as §1

[3] = Adverse events in treated cattle; assay type: in vivo; conditions: cattle treated with MNP oral 2.5 mg/kg
[4] = sheep, ref Lifschitz et al., 2014; cited from earlier work
Oesophagostomum = conditions: sheep, cited from earlier work; for reduction of Oesophagostomum: 2009
[5] = liver metabolism, sheep compared to cattle, ref Ballent et al., 2016; cited from earlier work

C[C@](C#N)(COc1cc(C#N)ccc1C(F)(F)F)NC(=O)c1ccc(SC(F)(F)F)cc1 [MNP, monepantel]
time post-administration up to which analyte was measured/recovered in plasma ([1]; MNP oral 2.5 mg/kg, calves, LOQ 4 ng/mL): up to 120 h | AUC ([1]; bovine, plasma, po, 2.5 mg/kg): 1710 ± 651 ng·h/mL | AUC(0-inf) ([1]; bovine, plasma, po, 2.5 mg/kg): 2170 ± 783 ng·h/mL | Cmax ([1]; bovine, plasma, po, 2.5 mg/kg): 21.5 ± 4.62 ng/mL | MRT ([1]; bovine, plasma, po, 2.5 mg/kg): 112 ± 40.8 h | Tmax ([1]; bovine, plasma, po, 2.5 mg/kg): 8 ± 1.51 h | half-life ([1]; bovine, plasma, po, 2.5 mg/kg): 81 ± 31 h | EPG Counts Day 15 ([2]; Farm 1, 15 days post-treatment): 5.6a (0–20) EPG | EPG Counts Day 15 ([2]; Farm 2, 15 days post-treatment): 8a (0–20) EPG | EPG Counts Day 15 ([2]; Farm 3, 15 days post-treatment): 7a (0–20) EPG | overall efficacy (FECR) across farms ([2]; Farms 1, 2 and 3 together, day 15): 96–99% | FECR Day 15 (Cooperia spp.; Farm 1): 100% | FECR Day 15 (Cooperia spp.; Farm 2): 100% | FECR Day 15 (Cooperia spp.; Farm 3): 100% | efficacy (FECR) across farms (Cooperia spp.; Farms 1-3 together): 100% | FECR Day 15 (Haemonchus spp.; Farm 1): 100% | FECR Day 15 (Haemonchus spp.; Farm 2): 100% | FECR Day 15 (Haemonchus spp.; Farm 3): 100% | efficacy (FECR) across farms (Haemonchus spp.; Farms 1-3 together): 100% | FECR Day 15 (Ostertagia spp.; Farm 1): 100% | FECR Day 15 (Ostertagia spp.; Farm 2): 100% | FECR Day 15 (Ostertagia spp.; Farm 3): 99% | efficacy (FECR) across farms (Ostertagia spp.; Farms 1-3 together): 100% | FECR Day 15 (Oesophagostomum spp.; Farm 1): 74% | FECR Day 15 (Oesophagostomum spp.; Farm 2): 22% | FECR Day 15 (Oesophagostomum spp.; Farm 3): 64% | adverse events [3]: no adverse events were observed | concentration of MNP in the large intestine mucosa [4]: 225 ng/g | concentration of MNP in the small intestine mucosa, duodenum [4]: 762 ng/g | concentration of MNP in the small intestine mucosa, ileum [4]: 562 ng/g | reduction of Oesophagostomum (Oesophagostomum; ref Bustamante et al.): 61.9% | efficacy against Oesophagostomum (Oesophagostomum; ref Hosking et al. (2009)): below 90% | reduction of Oesophagostomum (Oesophagostomum; ref Sager et al.): 88% | rate of MNP conversion into MNPSO2 [5]: five-fold higher in sheep compared to cattle

CCC[S+]([O-])c1ccc2[nH]c(NC(=O)OC)nc2c1 (centres unmarked) [RBZ, ricobendazole]
EPG Counts Day 15 ([2]; Farm 1, 15 days post-treatment): 31^a (0–120) EPG | 95% lower confidence interval of FECR ([2]; Farm 1, day 15): less than 90% | EPG Counts Day 15 ([2]; Farm 2, 15 days post-treatment): 3^a (0–20) EPG | EPG Counts Day 15 ([2]; Farm 3, 15 days post-treatment): 115^b (0–320) EPG | FECR Day 15 (Cooperia spp.; Farm 1): 86% | FECR Day 15 (Cooperia spp.; Farm 2): 99% | FECR Day 15 (Cooperia spp.; Farm 3): 54% | FECR Day 15 (Haemonchus spp.; Farm 1): 99% | FECR Day 15 (Haemonchus spp.; Farm 2): 95% | FECR Day 15 (Haemonchus spp.; Farm 3): 98% | FECR Day 15 (Ostertagia spp.; Farm 2): 100% | FECR Day 15 (Ostertagia spp.; Farm 3): 0% | efficacy (FECR) on Farms 1 and 3 (Ostertagia spp.; Farms 1 and 3, stated jointly with Cooperia spp.): below 90% | FECR Day 15 (Oesophagostomum spp.; Farm 1): 100% | FECR Day 15 (Oesophagostomum spp.; Farm 2): 100% | FECR Day 15 (Oesophagostomum spp.; Farm 3): 100%

CC[C@H](C)[C@H]1O[C@]2(CC[C@@H]1C)C[C@@H]1C[C@@H](C/C=C(\C)[C@@H](O[C@H]3C[C@H](OC)[C@@H](O[C@H]4C[C@H](OC)[C@@H](O)[C@H](C)O4)[C@H](C)O3)[C@@H](C)/C=C/C=C3\CO[C@@H]4[C@H](O)C(C)=C[C@@H](C(=O)O1)[C@]34O)O2 [IVM, ivermectin]
EPG Counts Day 15 ([2]; Farm 1, 15 days post-treatment): 269^b (0–1060) EPG | EPG Counts Day 15 ([2]; Farm 2, 15 days post-treatment): 111^b (0–320) EPG | EPG Counts Day 15 ([2]; Farm 3, 15 days post-treatment): 362^b (20–1520) EPG | FECR Day 15 (Cooperia spp.; Farm 1): 80% | FECR Day 15 (Cooperia spp.; Farm 2): 56% | FECR Day 15 (Cooperia spp.; Farm 3): 43% | FECR Day 15 (Haemonchus spp.; Farm 1): 19% | FECR Day 15 (Haemonchus spp.; Farm 2): 100% | FECR Day 15 (Haemonchus spp.; Farm 3): 0% | FECR Day 15 (Ostertagia spp.; Farm 1): 100% | FECR Day 15 (Ostertagia spp.; Farm 2): 100% | FECR Day 15 (Ostertagia spp.; Farm 3): 100% | FECR Day 15 (Oesophagostomum spp.; Farm 1): 100% | FECR Day 15 (Oesophagostomum spp.; Farm 2): 100% | FECR Day 15 (Oesophagostomum spp.; Farm 3): 100%
